What is called half-life is the time in which the quantity being followed falls by half. Read a high half-life as slow decline.

The values that follow come from ChEMBL document CHEMBL1134294, “A prodrug form of a Plasmodium falciparum glutathione reductase inhibitor conjugated with a 4-anilinoquinoline” (J Med Chem, 2001).

Series [1] is described as follows: Susceptibility of compound to hydrolysis at 37 degrees C at pH 5.0 acetate medium. The class given is ADME. Summed up: (§1)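 Prodrug (100 μM final, from 1 mM stock in 10% aqueous DMSO) is incubated at 37 °C in pH 7.4 phosphate buffer (150 mM NaCl, 4 mM NaH₂PO₄, 25 mM NaHCO₃) or pH 5.0 acetate (150 mM NaCl, 10 mM NaOAc). Half-life of ester disappearance is found by HPLC as the mean of two determinations.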

Series [2] is described as follows: Susceptibility of compound to hydrolysis at 37 degrees C at pH 7.4 phosphate buffer. The class given is ADME. Summed up:
as §1

Series [3] can be described thus: Susceptibility of compound to hydrolysis at 37 degrees C for RPMI-10% human serum. The class given is ADME. Conditions: RPMI with 10% human serum. A digest of the protocol: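 Prodrug (100 μM final, from 1 mM stock in 10% aqueous DMSO) is held in RPMI with 10% human serum at 37 °C and sampled from 0 to 77.5 h. Samples are mixed with EtOH plus internal reference, centrifuged, and the supernatant is analysed by HPLC. Half-life of ester disappearance is the mean of two determinations.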

For a further series, the system named is Mus musculus. In words: Percentage excess MST, when used as the chlorohydrate in mice infected with Plasmodium berghei (i.p., 40 mg/kg). The class given is functional. As to conditions: route intraperitoneal. Summed up: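 Female Swiss CD-1 mice (four weeks, 20–25 g), three per group, were infected ip with about 10^7 P. berghei ANKA parasitized erythrocytes. Dosing was 40 mg/kg in 100% DMSO, given orally at infection, then ip over the following 4 days. Parasitemia was counted daily. Activity was scored as percentage excess mean survival time over DMSO-treated infected controls.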

In series [4] the test system is Plasmodium falciparum. In words: Effective dose against chloroquine-resistant Plasmodium falciparum FcB1R. The class given is functional. Conditions: read-out: ED50. Summed up:
(§2)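 Asynchronous cultures in human erythrocytes (0.5% parasitemia, 1% hematocrit) received serially diluted drug, DMSO ≤0.1%. After 24 h at 37 °C, 0.5 μCi [3H]hypoxanthine was added and incubation continued another 24 h. Growth inhibition was taken versus drug-free control, ED50 read from the concentration–response curve, and reported as mean of ≥3 independent experiments.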

A further series deals with Plasmodium berghei. Put plainly: Parasitaemia (%) on day 4 in Plasmodium berghei infected mice (Mus musculus) at 40 mg/kg intraperitoneal dose. The class given is functional. A digest of the protocol: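 Female Swiss CD-1 mice (four-week-old, 20–25 g, three per group) are infected ip with about 10⁷ P. berghei ANKA 65 parasitized erythrocytes from a donor. On the day of infection they receive 40 mg/kg orally in 100% DMSO, then daily ip for 4 days. Parasitemia is counted daily. Controls get DMSO only.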

Series [5] relates to Plasmodium falciparum. In words: In vitro efficacy for chloroquine-resistant Plasmodium falciparum W2. The class given is functional. As to conditions: read-out: ED50 (the source's name). A digest of the protocol:
as §2

In series [6] the test system is Plasmodium falciparum. Put plainly: In vitro efficacy for chloroquine-resistant Plasmodium falciparum FcB1. The class given is functional. As to conditions: read-out: ED50 (the source's name). A digest of the protocol:
as §2

Series [7] has as its system Plasmodium falciparum. In words: In vitro efficacy for chloroquine-resistant Plasmodium falciparum K1. The class given is functional. As to conditions: read-out: ED50 (the source's name). Summed up: as §2
Series [8] deals with Plasmodium falciparum. Put plainly: In vitro efficacy for chloroquine-sensitive Plasmodium falciparum D6. As to conditions: read-out: ED50 (the source's name).
Series [9] concerns Plasmodium falciparum. In words: In vitro efficacy for chloroquine-sensitive Plasmodium falciparum F32. As to conditions: read-out: ED50 (the source's name).
Series [10] concerns Plasmodium falciparum. In words: In vitro efficacy for chloroquine-sensitive Plasmodium falciparum Thai. As to conditions: read-out: ED50 (the source's name).

In the case of `CC1=C(CCCCC(=O)OCc2cc(NC(=O)CN3CCCCC3)cc(Nc3ccnc4cc(Cl)ccc34)c2)C(=O)c2c(O)cccc2C1=O`, the half-life in series [1], in [2] and in [3] was > 3.33 days throughout. Also, the “Excess MST” value with Mus musculus stood at 39%. Moreover, in the series on Plasmodium falciparum [4], the EC50 came out at 28.7 nM. Also, in the series on Plasmodium berghei, the Parasitaemia is recorded as 9%.

On to `CCN(CC)CCCC(C)Nc1ccnc2cc(Cl)ccc12` (configuration not stated) [CHLOROQUINE], for which the EC50 in the series with Plasmodium falciparum [5] is 175 nM; with Plasmodium falciparum [6], 126 nM; in the series with Plasmodium falciparum [7] it was 183 nM; with Plasmodium falciparum [8], 54 nM; with Plasmodium falciparum [9], 19 nM; with Plasmodium falciparum [10], 14.3 nM.
